# Only some compounds are listed: those with a hit (about 1.1% of all), similar ones and a draw of the others.
# PMI activator: activators of human PMI, primary screen, biochemical, fluorescence intensity, near-Km mannose 6-phosphate; Mannose-6-phosphate isomerase (Homo sapiens), P34949; purified human PMI, coupled resazurin fluorescence, 20 min; active compounds read high; 1 = vehicle control, 0 substrate-free wells; activation factor at 20 µM; hit rate 0.005% among 190,000; AID 1214, 2008;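 active means activation factor of 2 or more at 20 µM, relative to plate controls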
# Target sequence (P34949 whole entry, looked up): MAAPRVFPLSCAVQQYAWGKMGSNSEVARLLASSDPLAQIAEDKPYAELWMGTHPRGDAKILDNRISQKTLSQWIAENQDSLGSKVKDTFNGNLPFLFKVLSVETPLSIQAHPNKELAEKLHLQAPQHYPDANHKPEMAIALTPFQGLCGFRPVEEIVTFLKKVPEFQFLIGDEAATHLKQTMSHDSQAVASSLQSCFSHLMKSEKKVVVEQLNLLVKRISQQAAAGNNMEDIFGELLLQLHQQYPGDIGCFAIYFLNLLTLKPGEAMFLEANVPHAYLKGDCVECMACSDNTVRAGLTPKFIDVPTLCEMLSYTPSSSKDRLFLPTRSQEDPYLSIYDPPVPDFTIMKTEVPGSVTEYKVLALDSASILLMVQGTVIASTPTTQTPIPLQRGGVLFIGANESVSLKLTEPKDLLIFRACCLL
# Diaph inh CS: diaphorase inhibitors and chemical oxidizers, primary screen, counter-screen for diaphorase-coupled primary assays, biochemical, uHTS, resorufin fluorescence. diaphorase resazurin-to-resorufin fluorescence, NADH, 16 min; bacterial (C. kluyveri) enzyme, not human. inhibition, % at 20 µM. hit rate 0.69% among 190,000;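 active means primary screen inhibition at 20 µM above a set limit, cut at about 50% in these data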;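 further: plate controls were DMSO with full reaction for no effect and wells lacking NADH for full effect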
#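 material = Clostridium kluyveri diaphorase enzyme | amount = 0.14 U/mL diaphorase, enzyme working solution | schedule = incubation 16 min, room temperature | detection = fluorescence of resorufin formed from resazurin, Ex 544/Em 590 nm | benchmarks = positive control minus NADH, DMSO neutral control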
# PMI act satM6P: human PMI activators, high substrate, primary screen, biochemical, fluorescence intensity, near-saturating mannose 6-phosphate; coupled PMI enzyme assay, resazurin fluorescence, 20 min; active compounds read high; 1 = untreated enzyme, 0 = substrate-free blank; activation factor at 20 µM; hit rate 0.34% among 190,000; AID 1216, 2008;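 active means activation factor of 2 or more at 20 µM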
#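 Material: human phosphomannose isomerase with PGI, G6PDH, diaphorase coupling enzymes / Reagent: Man-6-P substrate 1.0 mM / Dosing: single compound dose of 20 µM, 1% DMSO final / Incubation: enzyme reaction with compound 20 min at room temperature / Signal: resorufin fluorescence (Ex 544/Em 590 nm) from resazurin via diaphorase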
# TbHK1 inh: Trypanosoma brucei hexokinase 1 inhibitors, primary screen, biochemical, G6PDH-coupled NADH absorbance, MLSCN library; inhibition, % at 10 µM; recombinant TbHK1, G6PDH-coupled NADH A340; hit rate 0.11% among 220,000; AID 1430, 2008;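 active means inhibition of 50% or more in the single-dose primary screen; inactive means inhibition below 50%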
# G6PDH counter: L. mesenteroides G6PDH inhibitors, counter-screen for G6PDH-coupled screening assays, biochemical, Leuconostoc mesenteroides enzyme | glucose-6-phosphate dehydrogenase [Leuconostoc mesenteroides] | Purified L. mesenteroides G6PDH, diaphorase/resazurin coupled fluorescence, 45 min | inhibition, % at 5 µM | hit rate 0.12% among 200,000; in the data active means inhibition above about 50%
# Diaph act CS: compounds boosting diaphorase resazurin reduction – biochemical, uHTS, resorufin fluorescence, counter-screen for diaphorase-coupled primary assays, primary screen; activation factor at 20 µM; Diaphorase/resazurin coupled assay, 16 min; active compounds read high; 1 = vehicle wells, 0 = NADH-free wells; hit rate 0.005% among 190,000;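 active means diaphorase activity raised at least twofold by the compound at 20 µM; inactive means activation factor below 2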
#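 Test system: Clostridium kluyveri diaphorase, purified enzyme. Buffer or medium: 50 mM HEPES pH 7.4 buffer plus MgCl2 and Tween 20. Also added: 0.114 mM NADH and 0.1 mM resazurin, final amounts. Dosing: compound 20 µM once, DMSO 1%. Schedule: 16 min enzyme reaction, ambient temperature. Detection: fluorescence of resorufin, 544 nm excitation, 590 nm emission.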
# Starred values were filed as active, the others as inactive; . = not tested or not shown.
SMILES,PMI activator,Diaph inh CS,PMI act satM6P,TbHK1 inh,G6PDH counter,Diaph act CS
COCCNC(=S)NCCCNc1nc2cc3c(cc2cc1C#N)OCO3,1.2,34.4,1.6,-3.3,6.2,0.7
CNc1ccc(Br)cc(C(=O)/C=C/c2cccc(OC)c2)c1=O,1.1,50.1*,1.2,-19.0,23.9,0.5
Oc1ccc(Cn2ccnc2)c2cccnc12,0.7,54.4*,0.9,2.9,40.5,0.5
COC(=O)C1CCN(C2CC(=O)N(c3cc(C)cc(C)c3)C2=O)CC1 (configuration not stated),1,5.1,0.9,-1.3,-7.2,0.9
CCOC(=O)c1c(C)sc2c1N(C(=O)CN1CCOCC1)c1cc(Cl)ccc1S2,0.9,57.2*,1,-5.2,-3.8,0.4
Nc1c(C(=O)Nc2ccccc2)sc2nc3c(c(-c4ccco4)c12)CCC3,0.9,69.1*,0.7,-6.0,1.9,0.3
CCOC(=O)c1c(C)oc2c1c(CN1CCN(C(=O)OCC)CC1)c(O)c1ccccc12,0.7,35.5,0.3,19.3,40.4,0.6
O=C(C1=C[C@@H]2[C@H]3C(=O)N(c4cccc(Cl)c4)C(=O)[C@H]3[C@@H](C(=O)c3ccc(Cl)cc3)N2C=C1)c1ccccc1,1.5,11.7,2.2*,-3.5,3.6,0.9
CCOC(=O)N1CCN(C(=O)c2ccc3c(=O)n(-c4ccccc4F)c(=S)[nH]c3c2)CC1,0.9,50.3*,0.9,-11.9,0.2,0.5
Cc1ccc(S(=O)(=O)N2CCN(Cc3ccsc3)CC2)cc1,0.9,-0.2,1,0.1,7.6,1
CCn1c(C)nc2cc(C(=O)NNC(=S)NC(=O)c3ccccc3)ccc21,1.1,54.9*,1.2,-0.7,-3.5,0.5
O=C(c1cc(COc2ccc(F)cc2Cl)on1)N1CCC(c2ccncc2)CC1,1,68.0*,1,3.6,10.5,0.3
COc1ccc(C(=O)NCCOc2cccc(OC)c2)cc1,1,67.5*,1.1,4.1,10.8,0.3
CCCCCCCCCCCCCCCCn1cc[n+](CC(C)=O)c1,1.1,-201.3,1.1,38.8,3.8,3*
Cn1ccnc1Sc1cc(NCCCO)c([N+](=O)[O-])c2nonc12,1,30.4,0.8,-21.1,-0.4,0.7
CCn1c(C)nc2cc(C(=O)N/N=C/c3ccccc3)ccc21,1.1,-7.8,1.1,-1.3,-0.9,1.1
O=C(CN1C(=O)c2ccccc2C1=O)c1ccccc1,0.9,12.6,0.9,1.0,1.4,0.9
O=C(O)CSc1nnnn1C1CCCCC1,1.1,-16.4,1.1,4.5,8.1,1.2
CC(=O)N1CC(=O)N(Cc2ccccc2)/C(=C/c2ccccc2)C1=O,1.1,-10.9,1,-2.7,0.3,1.1
O=C(c1ccc(Cl)cc1)C1C2C(=O)N(c3ccccc3)C(=O)C2C2CCCN21 (configuration not stated),1.6,4.6,2*,-2.4,18.1,1
Cc1nn(C)c(C)c1C1Nc2ccccc2C(=O)N1O (configuration not stated),1.8,-7.4,2*,-4.8,14.7,1.1
O=C(Cc1ccccc1)N/N=C/c1ccc2cccc(O)c2n1,0.9,15.1,0.6,-12.4,56.2*,0.8
Nc1cc(N)nc(SCC(=O)N2CCN(S(=O)(=O)c3ccccc3)CC2)n1,.,.,.,3.6,.,.
Cc1ccc(CC(=O)NCCC(=O)O)cc1,.,.,.,2.2,.,.
Cc1ccc(OC(=O)c2sc3ncn(C)c(=O)c3c2C)cc1,1,17.4,1,-3.5,4.8,0.8
SMILES,PMI activator,Diaph inh CS,PMI act satM6P,TbHK1 inh,G6PDH counter,Diaph act CS
CNc1oc(-c2cccs2)nc1S(=O)(=O)c1ccccc1,1.4,1.5,1.1,-25.8,1.3,1
O=C(c1ccc(S(=O)(=O)N2CCC(c3nc4ccccc4[nH]3)CC2)cc1)N1CCOCC1,0.8,64.5*,0.9,-0.9,-2.1,0.4
O=C(O)c1ccccc1C(=O)NCC(O)COc1ccc(Cl)cc1 (configuration not stated),.,.,.,-14.6,.,.
Cc1ccc2c(Cl)cc(Cl)c(OCC(=O)NCc3ccco3)c2n1,0.9,54.1*,1.1,4.0,27.8,0.5
CCOc1ccc(S(=O)(=O)N(CC(=O)N/N=C/c2ccc(-c3ccc([N+](=O)[O-])cc3)o2)c2ccccc2)cc1,0.4,61.7*,1,-1.5,6.7,0.4
O=C(O)CCc1nc(-c2ccccc2)c(-c2ccccc2)o1,1,79.8*,1.1,.,1.2,0.2
CCOC(=O)c1c(C)oc2c1c(C=NC1CCS(=O)(=O)C1)c(O)c1ccccc12 (configuration not stated),0.2,75.8*,0.4,-7.1,33.7,0.2
CC(C)(C)c1ccc(NC(=O)Nc2ccc3ccccc3n2)cc1,.,.,.,-14.2,.,.
C/C(=N\Nc1ccc(Cl)cc1)c1ccccn1,1.7,18.9,2.1*,-28.2,-3.1,0.8
CSc1ccccc1NC(=O)c1cc2ncc(Br)cn2n1,1,29.0,1,15.1,-0.1,0.7
N#Cc1ccccc1NC(=O)C1SC(=Nc2ccccc2)C(C(=O)Nc2ccc(Cl)cc2)=C1N (configuration not stated),1.8,8.5,2.3*,-7.8,3.4,0.9
Nc1ccc2nn(-c3ccccc3)nc2c1,0.6,60.4*,0.4,-13.7,32.5,0.4
O=C1N/C(=N\N=C\c2cccs2)SC1Cc1ccc(Cl)c(Cl)c1 (configuration not stated),1.1,-7.6,1.1,-14.7,-1.5,1.1
CC(C)(C)OC(=O)N1CCC[C@H]1c1nnc(SCc2cccc(Cl)c2)o1,.,.,.,-3.6,.,.
O=C1C(=O)c2c(C(=O)c3ccccc3)coc2-c2ccccc21,0.3,61.9*,0.4,8.5,60.7*,0.4
CN(CCO)c1cc(N2CCC3(CC2)OCCO3)c2nonc2c1[N+](=O)[O-],0.9,27.0,0.7,-15.5,6.2,0.7
CC(=O)c1cc(NC(=O)c2ccc(C)cc2)c(=O)oc1C,1.6,0.9,1.9,-9.3,-4.5,1
Oc1ccc(CNc2ccc(F)cc2)c2cccnc12,0.6,76.8*,0.3,7.1,25.7,0.2

# Source: PubChem BioAssay
